Key:
Assay type in all cases: functional, cell-based
[1] = Cytotoxicity against human MKN45 cells after 72 hrs by MTT assay; conditions: MKN-45, 72 h
Summary of the method: (§1)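 Cells suspended in MEM medium, plated and incubated 24 h at 37 °C in 5% CO₂, then exposed to compounds at indicated final concentrations for 72 h. IC₅₀ from averages of three determinations, relative to DMSO vehicle control.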

HT-29 = assay: Cytotoxicity against human HT-29 cells after 72 hrs by MTT assay; conditions: HT-29, 72 h; summary of the method: as §1
MDA-MB-231 = assay: Cytotoxicity against human MDA-MB-231 cells after 72 hrs by MTT assay; conditions: MDA-MB-231, 72 h; summary of the method: as §1
[2] = Cytotoxicity against human H460 cells after 72 hrs by MTT assay; conditions: NCI-H460, 72 h; summary of the method: as §1

Row | Structure (SMILES) | IC50 [1] [µM] | IC50 (HT-29) [µM] | IC50 (MDA-MB-231) [µM] | IC50 [2] [µM]
1 | CN(C)CCNc1nc(-c2ccc(NC(=O)Nc3ccccc3)cc2)nc2ccsc12 | 1.12 | 0.62 | 1.31 | 0.64
2 | CCN(CC)CCNc1nc(-c2ccc(NC(=O)Nc3ccc(Cl)cc3)cc2)nc2c(Cl)c(Cl)sc12 | 0.89 | 0.43 | 0.75 | 0.32
3 | CCN(CC)CCCNc1nc(-c2ccc(NC(=O)Nc3ccccc3)cc2)nc2c(Cl)c(Cl)sc12 | 1.64 | 0.82 | 1.78 | 0.85
4 | CN(C)CCCNc1nc(-c2ccc(NC(=O)Nc3ccc(F)cc3)cc2)nc2c(Cl)c(Cl)sc12 | 1.12 | 0.43 | 0.98 | 0.65
5 | CN(C)CCCNc1nc(-c2ccc(NC(=O)Nc3ccc(Cl)cc3Cl)cc2)nc2c(Cl)c(Cl)sc12 | 2.56 | 1.32 | 3.49 | 0.98
6 | CS(=O)(=O)N1CCN(Cc2cc3nc(-c4cccc5[nH]ncc45)nc(N4CCOCC4)c3s2)CC1 [PICTILISIB] | 0.6 | – | – | –
7 | CN(C)CCNc1nc(-c2ccc(NC(=O)Nc3ccccc3Cl)cc2)nc2c(Cl)c(Cl)sc12 | 1.17 | 0.57 | 1.35 | 0.44
8 | CCN(CC)CCNc1nc(-c2ccc(NC(=O)Nc3ccc(Cl)cc3Cl)cc2)nc2ccsc12 | 1.52 | 1.94 | 2.48 | 1.89
9 | CCN(CC)CCCNc1nc(-c2ccc(NC(=O)Nc3ccccc3F)cc2)nc2ccsc12 | 0.58 | 0.55 | 0.86 | 0.37
10 | CN(C)CCCNc1nc(-c2ccc(NC(=O)Nc3ccccc3F)cc2)nc2ccsc12 | 0.73 | 0.47 | 0.66 | 0.53
11 | CCN(CC)CCCNc1nc(-c2ccc(NC(=O)Nc3ccccc3Cl)cc2)nc2c(Cl)c(Cl)sc12 | 1.45 | 0.41 | 0.97 | 0.33
12 | CN(C)CCNc1nc(-c2ccc(NC(=O)Nc3ccc(Cl)cc3)cc2)nc2ccsc12 | 0.25 | 0.095 | 0.31 | 0.13
13 | CN(C)CCNc1nc(-c2ccc(NC(=O)Nc3ccccc3Cl)cc2)nc2ccsc12 | 0.85 | 0.31 | 0.55 | 0.23
14 | CCN(CC)CCCNc1nc(-c2ccc(NC(=O)Nc3ccc(Cl)cc3Cl)cc2)nc2c(Cl)c(Cl)sc12 | 5.72 | 1.23 | 3.94 | 1.17
15 | CCN(CC)CCCNc1nc(-c2ccc(NC(=O)Nc3ccc(F)cc3)cc2)nc2ccsc12 | 0.47 | 0.34 | 0.53 | 0.29
16 | Cc1ccc(NC(=O)Nc2ccc(-c3nc(NCCCN(C)C)c4sc(Cl)c(Cl)c4n3)cc2)cc1 | 3.7 | 1.32 | 4.98 | 1.11
17 | CN(C)CCNc1nc(-c2ccc(NC(=O)Nc3ccc(Cl)cc3)cc2)nc2c(Cl)c(Cl)sc12 | 0.91 | 0.46 | 0.87 | 0.3
18 | CN(C)CCNc1nc(-c2ccc(NC(=O)Nc3ccc(Cl)cc3Cl)cc2)nc2ccsc12 | 2.36 | 1.32 | 2.45 | 1.65
19 | CN(C)CCCNc1nc(-c2ccc(NC(=O)Nc3ccccc3Cl)cc2)nc2ccsc12 | 0.69 | 0.39 | 0.59 | 0.43
20 | CN(C)CCCNc1nc(-c2ccc(NC(=O)Nc3ccccc3Cl)cc2)nc2c(Cl)c(Cl)sc12 | 1.33 | 0.82 | 1.56 | 0.49

Row | Structure (SMILES) | IC50 [1] [µM] | IC50 (HT-29) [µM] | IC50 (MDA-MB-231) [µM] | IC50 [2] [µM]
21 | CCN(CC)CCCNc1nc(-c2ccc(NC(=O)Nc3ccc(F)cc3)cc2)nc2c(Cl)c(Cl)sc12 | 1.7 | 0.35 | 1.63 | 0.45
22 | CCN(CC)CCCNc1nc(-c2ccc(NC(=O)Nc3ccccc3Cl)cc2)nc2ccsc12 | 0.39 | 0.34 | 0.5 | 0.2
23 | CN(C)CCNc1nc(-c2ccc(NC(=O)Nc3ccc(Cl)cc3Cl)cc2)nc2c(Cl)c(Cl)sc12 | 3.46 | 1.28 | 3.5 | 1.52
24 | CN(C)CCCNc1nc(-c2ccc(NC(=O)Nc3ccc(Cl)cc3Cl)cc2)nc2ccsc12 | 2.27 | 1.86 | 1.86 | 1.02
25 | CN(C)CCCNc1nc(-c2ccc(NC(=O)Nc3ccc(Cl)cc3)cc2)nc2c(Cl)c(Cl)sc12 | 1.53 | 0.33 | 1.16 | 0.23
26 | Cc1ccc(NC(=O)Nc2ccc(-c3nc(NCCN(C)C)c4sccc4n3)cc2)cc1 | 2.38 | 2.15 | 2.18 | 1.88
27 | CCN(CC)CCNc1nc(-c2ccc(NC(=O)Nc3ccccc3Cl)cc2)nc2c(Cl)c(Cl)sc12 | 1.13 | 0.55 | 1.41 | 0.46
28 | CCN(CC)CCCNc1nc(-c2ccc(NC(=O)Nc3ccc(Cl)cc3)cc2)nc2c(Cl)c(Cl)sc12 | 0.72 | 0.25 | 0.66 | 0.27
29 | CN(C)CCNc1nc(-c2ccc(NC(=O)Nc3ccccc3F)cc2)nc2ccsc12 | 0.53 | 0.51 | 0.6 | 0.41
30 | CCN(CC)CCNc1nc(-c2ccc(NC(=O)Nc3ccccc3F)cc2)nc2ccsc12 | 1.04 | 0.61 | 0.58 | 0.43
31 | CCN(CC)CCNc1nc(-c2ccc(NC(=O)Nc3ccccc3Cl)cc2)nc2ccsc12 | 0.75 | 0.62 | 0.68 | 0.32
32 | CCN(CC)CCCNc1nc(-c2ccc(NC(=O)Nc3ccccc3)cc2)nc2ccsc12 | 0.98 | 0.73 | 1.23 | 0.68
33 | CCN(CC)CCCNc1nc(-c2ccc(NC(=O)Nc3ccc(C)cc3)cc2)nc2c(Cl)c(Cl)sc12 | 3.32 | 0.89 | 3.04 | 1.24
34 | CCN(CC)CCNc1nc(-c2ccc(NC(=O)Nc3ccc(Cl)cc3Cl)cc2)nc2c(Cl)c(Cl)sc12 | 1.77 | 1.14 | 1.92 | 1.3
35 | CN(C)CCNc1nc(-c2ccc(NC(=O)Nc3ccc(F)cc3)cc2)nc2c(Cl)c(Cl)sc12 | 1.35 | 0.89 | 1.24 | 0.59
36 | CCN(CC)CCNc1nc(-c2ccc(NC(=O)Nc3ccc(F)cc3)cc2)nc2c(Cl)c(Cl)sc12 | 1.37 | 0.65 | 1.13 | 0.5
37 | CN(C)CCNc1nc(-c2ccc(NC(=O)Nc3ccc(F)cc3)cc2)nc2ccsc12 | 0.33 | 0.35 | 0.54 | 0.39
38 | CCN(CC)CCCNc1nc(-c2ccc(NC(=O)Nc3ccc(C)cc3)cc2)nc2ccsc12 | 1.76 | 1.62 | 1.98 | 1.24
39 | CCN(CC)CCNc1nc(-c2ccc(NC(=O)Nc3ccc(Cl)cc3)cc2)nc2ccsc12 | 0.37 | 0.15 | 0.55 | 0.19
40 | CCN(CC)CCNc1nc(-c2ccc(NC(=O)Nc3ccc(C)cc3)cc2)nc2c(Cl)c(Cl)sc12 | 1.45 | 0.95 | 2.01 | 0.84
